Experimental data from publication PMC8144927 (Virology, 2021).

Molecular target: angiotensin-converting enzyme 2 (ACE2) (Homo sapiens, UniProt Q9BYF1)
Test: SPR
Format: binding
Method in brief: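 Nitrilotriacetic acid (NTA) sensor chip surface primed and charged with Ni2+ by sequential injection of 200 mM imidazole and 40 mM NiCl2. His6-tagged ACE2 protein at 20 μg/mL captured on the chip, with test compound as analyte. Supporting ACE2h cell membrane chromatography: 10.0 mm × 2.0 mm column, 37 °C, 0.2 mL/min, 2 mM phosphate-buffered saline (pH 7.4), detection at 284 nm.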

Chain of angiotensin-converting enzyme 2 (ACE2) (Q9BYF1 18-805): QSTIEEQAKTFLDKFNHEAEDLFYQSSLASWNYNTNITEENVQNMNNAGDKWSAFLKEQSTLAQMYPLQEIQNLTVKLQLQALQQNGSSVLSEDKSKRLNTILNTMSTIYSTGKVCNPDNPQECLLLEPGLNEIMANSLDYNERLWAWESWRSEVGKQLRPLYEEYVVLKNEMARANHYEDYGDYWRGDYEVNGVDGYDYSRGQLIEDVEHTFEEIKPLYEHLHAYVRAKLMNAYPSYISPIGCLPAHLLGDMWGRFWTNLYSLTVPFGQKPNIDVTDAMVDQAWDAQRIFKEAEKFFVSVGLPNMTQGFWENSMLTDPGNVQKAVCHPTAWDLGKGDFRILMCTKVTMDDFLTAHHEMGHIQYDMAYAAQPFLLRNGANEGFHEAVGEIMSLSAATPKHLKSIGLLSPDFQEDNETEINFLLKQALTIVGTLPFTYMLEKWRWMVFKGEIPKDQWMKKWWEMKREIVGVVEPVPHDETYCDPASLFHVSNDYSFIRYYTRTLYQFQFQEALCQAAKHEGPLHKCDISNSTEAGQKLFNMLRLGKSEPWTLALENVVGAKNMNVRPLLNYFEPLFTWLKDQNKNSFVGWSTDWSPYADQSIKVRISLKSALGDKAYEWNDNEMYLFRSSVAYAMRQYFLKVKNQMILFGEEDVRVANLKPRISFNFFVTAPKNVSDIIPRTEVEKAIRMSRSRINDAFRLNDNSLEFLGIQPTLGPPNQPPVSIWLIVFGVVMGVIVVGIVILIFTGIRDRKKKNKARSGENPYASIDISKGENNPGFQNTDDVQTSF

Q: For `CN1CCCC(n2nc(Cc3ccc(Cl)cc3)c3ccccc3c2=O)CC1` (stereo not shown) [azelastine], which Kd is on record?
A: 258 nM
